Screening results as filed in PubChem.
m-calpain inh – inhibitors of pig calpain II; purified calpain II, fluorogenic peptide substrate, 30 min; inhibition, % at 16 µM; 220,000 compounds, 0.37% hits;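 active = inhibition above about 50%, limit read from the data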
Arbovirus anti – arbovirus infection inhibition | inhibition, % at 10 µM | arbovirus infection cell-based antiviral screen | 200,000 compounds, 0.37% hits; in the data active = inhibition above about 30%
Bim-Mcl-1 – disrupts Bim peptide binding to human Mcl-1; Q07820; Bead-based flow cytometry, Bim peptide-Mcl-1 binding; inhibition, % at 10 µM; 190,000 compounds, 0.1% hits; AID 1009; in the data active = inhibition above about 40%
Target sequence (Q07820 whole entry, looked up): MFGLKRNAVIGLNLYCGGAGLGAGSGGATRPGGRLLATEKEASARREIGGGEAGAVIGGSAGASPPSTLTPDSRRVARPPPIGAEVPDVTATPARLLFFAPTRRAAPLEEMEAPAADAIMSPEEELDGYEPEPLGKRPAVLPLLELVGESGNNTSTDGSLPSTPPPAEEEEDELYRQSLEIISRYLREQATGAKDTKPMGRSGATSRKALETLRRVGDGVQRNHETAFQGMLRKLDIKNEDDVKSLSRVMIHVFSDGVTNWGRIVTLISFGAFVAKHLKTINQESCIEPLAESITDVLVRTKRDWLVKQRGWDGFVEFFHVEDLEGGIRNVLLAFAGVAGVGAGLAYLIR
Mcl1 Noxa PPI – Mcl-1/Noxa interaction inhibition | 220,000 compounds, 1.5% hits | Q07820 | AID 1022 | TR-FRET Mcl-1/Noxa peptide binding, 2 h | inhibition, % at 21.7 µM;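 active = compounds that cut the protein-peptide binding signal by more than 50% relative to plate controls in a single-dose test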;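 also: His-tagged Mcl-1 with rhodamine Noxa BH3 peptide and terbium anti-His antibody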
Calb biofilm kill – mixture kills Candida albicans biofilm cells; C. albicans biofilm persisters + clotrimazole, fluorescence viability; primary screen in compound mixtures of four per well; inhibition, % at 7.6 µM; 120,000 compounds, 0.02% hits;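 active = inhibition above 30.3% in the primary screen of four-compound pools, then above 30% when the compound was retested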;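 also: compounds exposed to preformed 24 h biofilms for 48 h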
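System: C. albicans CAF4-2 wild-type biofilms; Medium: RPMI/MOPS medium, pH 7.0; Reagent: Clotrimazole, 50 µg/mL; Times: biofilm formation 24 h, compound exposure 48 h, 37 °C; Detection: 2-h Alamar Blue fluorescence, 535/590 nm excitation/emission; Evaluation: percent inhibition of biofilm viability.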
Mcl1-Bid inh – Mcl-1/Bid interaction inhibition | TR-FRET Mcl-1/Bid-Dy647 peptide binding, 1536-well | inhibition, % at 21.7 µM | 220,000 compounds, 0.97% hits;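 active = compounds that cut the binding signal by more than half at the single screening dose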;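 also: His-tagged Mcl-1 with europium anti-His antibody binding Bid BH3 peptide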
A number is an active result; n = inactive; x = no result shown. In the library only some 2.8% were active in any assay of this set; here they are far more common.

SMILES | m-calpain inh | Arbovirus anti | Bim-Mcl-1 | Mcl1 Noxa PPI | Calb biofilm kill | Mcl1-Bid inh
O=C(O)CCN1C(=O)S/C(=C\c2cccnc2)C1=O | n | x | x | n | n | 91
COc1cc(/C=C(\C#N)c2nc3ccccc3s2)cc([N+](=O)[O-])c1O | n | 36.1 | n | 99.2 | n | n
CCc1[nH]c(=S)c(C#N)c2c1CCCC2 | n | n | n | 59 | n | n
CCOc1ccc(NC2OCC(O)C(O)C2O)c([N+](=O)[O-])c1 (stereo not drawn) | n | n | n | n | n | n
CNc1ccc(Br)cc(C(=O)/C=C/c2ccc3c(c2)OCO3)c1=O | n | n | n | 68 | x | n
COc1ccc(CC(=O)Nc2ccccc2C(=O)N2CCOCC2)cc1OC | n | n | n | n | n | n
Cc1ccc(Nc2nnc(SC(C)C(=O)Nc3c(C)n(C)n(-c4ccccc4)c3=O)s2)cc1 (stereo not drawn) | n | n | n | n | n | n
O=C(O)C1CCCN1S(=O)(=O)c1cccc2nsnc12 (stereo not drawn) | n | n | n | n | n | n
COc1cc(/C=N/NC(=O)c2ccc(CSc3nncn3C)cc2)cc(OC)c1O | n | n | n | 55 | n | n
COc1cccc(NC(=O)CSc2nc(N)cc(N)n2)c1 | n | n | n | n | x | n
O=C1C(c2c(O)[nH]c3ccccc23)=Nc2ccccc21 | n | n | n | n | x | n
O=C(O)c1ccccc1CSc1ccccn1 | n | 32.5 | n | n | n | n
O=C(Nc1nccs1)c1cc2c(s1)-c1ccccc1OC2 | n | n | n | n | x | n
CCOC(=O)C1CCCN(c2ccc(NC(=O)c3snc4c(=O)[nH]c(C)nc34)cc2)C1 (stereo not drawn) | n | n | n | 84 | x | n
Cc1cc(C)cc(-n2c(SCC(=O)NCc3ccc4c(c3)OCO4)nc3ccccc3c2=O)c1 | n | n | n | n | n | n
O=C(NCc1ccc(Cl)cc1)C(=O)NCC1OCCN1C(=O)c1ccc(Cl)cc1 (stereo not drawn) | n | n | n | n | n | n
COC(=O)c1ccccc1NC(=O)CCCn1nc([N+](=O)[O-])c(Br)c1C | n | n | n | n | n | n
O=C(O)c1ccc(CSc2ccccn2)cc1 | n | n | n | n | n | n
O=C(N1CCOCC1)C12CC3CC(C1)CC(c1ccccc1)(C3)C2 | n | n | n | n | x | n
Cc1ccccc1Nc1nc(N)nc(COC(=O)C(NC(=O)c2ccco2)C(C)C)n1 (stereo not drawn) | n | n | n | n | x | n
O=[N+]([O-])c1ccc(O)c(C=Nc2ccc3nc(-c4ccccc4)[nH]c3c2)c1 | n | n | n | 62 | n | 63
O=C(NNc1c2ccccc2nc2ccccc12)c1ccccc1O | n | n | n | 64 | n | n
Cn1nc(C(=O)NCCc2ccc(S(N)(=O)=O)cc2)c2ccccc2c1=O | n | x | x | n | n | n
OC(CNCC1(N2CCCCC2)CCCCC1)COc1ccc(Cl)cc1Cl (stereo not drawn) | n | 30.2 | n | n | n | n
CCN1C(=O)/C(=C/C=C2\C=CN(CC)c3ccccc32)SC1=S | n | n | n | 64 | n | n
SMILES | m-calpain inh | Arbovirus anti | Bim-Mcl-1 | Mcl1 Noxa PPI | Calb biofilm kill | Mcl1-Bid inh
CCCCNC(=O)COC(=O)c1cc(Br)ccc1Cl | n | n | n | n | n | n
Cc1ccc(-n2c(SCC(=O)Nc3ccc(N4CCOCC4)cc3)nc3ccccc3c2=O)cc1 | n | n | n | n | n | n
Oc1cc2c(cc1O)[C@@H](c1ccccc1)CNCC2 | n | n | n | 67 | n | n
Oc1ccc(/C=N\Nc2cc(N3CCOCC3)nc(N3CCOCC3)n2)c(O)c1 | n | n | n | n | n | n
Cc1ccc(C(=O)N[C@H](C(=O)OCc2cc(=O)n3c(n2)sc2ccccc23)C(C)C)cc1 | n | n | n | 58 | n | n
COc1ccc(-c2cc3nc4ccccc4n3c(N)c2C#N)cc1 | n | x | x | 81 | n | 72
CCOc1ccc(-c2csc(NC(=O)CSCC(=O)O)n2)c2ccccc12 | n | 32.3 | n | n | n | n
CC(=O)Nc1ccc(S(=O)(=O)NCc2cn3c(C)csc3n2)cc1 | n | n | n | n | x | n
O=C(CN1C(=O)/C(=C2\SC(=S)N(C3CCS(=O)(=O)C3)C2=O)c2ccccc21)Nc1ccc(F)cc1 (stereo not drawn) | n | x | x | 78 | n | 78
Cc1nc(N2N=C(c3ccc(Cl)cc3)CC2c2ccco2)sc1C(=O)N(C)C (stereo not drawn) | n | n | n | n | n | n
Cc1[nH]n(-c2ccccc2)c(=O)c1/C=N/NC(=O)c1cccc([N+](=O)[O-])c1 | n | n | n | n | x | n
O=[N+]([O-])c1ccccc1/C=C/C=N/n1c(-c2ccccc2)n[nH]c1=S | n | n | n | 73.4 | n | n
Cc1ccc(-n2cccc2/C=C2/C(=N)N3C(=NC2=O)SN=C3S(C)(=O)=O)cc1 | n | 47 | n | 98 | n | n
COc1ccc(/C=N/NC(=O)c2ccc(CN3c4cccc5cccc(c45)S3(=O)=O)cc2)cc1 | n | n | n | n | n | n
COc1cc2c(cc1NC(=O)CC1SC(N3CCCC3)=NC1=O)oc1ccccc12 (stereo not drawn) | n | 33 | n | n | x | n
COc1cccc(/C=N/NC(=O)c2ccc3nc[nH]c3c2)c1O | n | x | x | n | n | n
CCn1c(C)nc2cc(C(=O)N/N=C/c3ccc(O)c(O)c3O)ccc21 | n | n | n | 95 | n | n
C#CCn1cc(C=C2C(=O)c3ccccc3C2=O)c2ccccc21 | n | n | n | 54.7 | n | n
CNc1ccc(Br)cc(C(=O)/C=C/c2cc(OC)ccc2OC)c1=O | n | n | n | 87 | n | n
CCOC(=O)C1=C(O)c2ccccc2C(=O)/C1=C\c1ccc(C)cc1 | n | n | n | 79.1 | n | n
Nc1cc2c(cc1[N+](=O)[O-])OCO2 | n | n | n | 79 | n | n
N#Cc1c(NC(=O)c2ccccc2)sc2c1CCCCC2 | n | n | n | n | n | n
O=[N+]([O-])c1ccc(NCCCNS(=O)(=O)c2ccc(Cl)cc2)c(Cl)c1 | 71.2 | n | n | n | x | n
CCOC(=O)C1CCCN(c2ccc(NC(=O)c3snc4c(=O)[nH]cnc34)cc2)C1 (stereo not drawn) | n | n | n | 63 | x | n
Nc1c(O)ccc2c1C(=O)c1ccccc1C2=O | n | n | n | 78 | n | n
CC1(c2ccccc2Cl)NC(=O)N(CC(=O)Nc2ccc3c(c2)OCO3)C1=O (stereo not drawn) | n | n | n | n | n | n
